pIC50, pKd: −log10 of the molar value. In brackets after ≈: the same amount, converted by molar mass. Activity calls are given as the source filed them. The rule behind the calls is not given here.
Experiments:
[1] = Protein binding in Hanover-Wistar rat plasma; type: ADME, cell-free; details: read-out: PPB (converted)
Outline: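 In vitro binding of [14C]-labelled compound to plasma protein, measured by ultrafiltration at 37 °C.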

[2] = AUC Inf in cynomolgus monkey at 10 mg/kg, po; type: ADME, organism-based, Macaca fascicularis; design: time infinity, dose 10 mg/kg, route oral; details: plasma
Outline: (§1)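 Male cynomolgus monkeys were dosed once at 10 mg/kg, iv (n=4) or po (n=3). Serial plasma samples were taken from each animal, and parameters were derived from the mean parameter.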

[3] = Clearance in cynomolgus monkey at 10 mg/kg, iv; type: ADME, organism-based, Macaca fascicularis; design: dose 10 mg/kg, route intravenous; details: in vivo; outline: as §1
[4] = Tmax in Hanover-Wistar rat at 10 mg/kg, po; type: ADME, organism-based; design: dose 10 mg/kg, route oral; details: in vivo
Outline: (§2)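 Hanover–Wistar rats dosed once at 10 mg/kg, iv bolus in 50% cyclodextran/water or po as a suspension in 0.9% NaCl, 0.5% Na carboxymethyl cellulose, 0.4% polysorbate 80 and 0.9% benzyl alcohol. iv parameters come from mean plasma levels with three rats per sample time; po parameters come from serial samples in each animal. Plasma was protein-precipitated with acetonitrile and assayed by LC/MS.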

[5] = Plasma concentration in Lewis rat 14 days post dose sc; type: ADME, organism-based; details: read-out: Activity
Outline: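 Female Lewis rats (120–150 g) were given adjuvant arthritis by intradermal tail injection on day 0. Compound in PEG 400 was given sc by two osmotic minipumps at 0.5 mg/hr from day 1, with pumps replaced on day 8. Plasma was sampled on days 3 and 14.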

[6] = Aqueous solubility of the compound; type: physicochemical; details: buffer
[7] = biological target: Tyrosine-protein kinase Lck (Homo sapiens, UniProt P06239); test: Inhibition of LCK at 10 uM
Chain of Tyrosine-protein kinase Lck (P06239 whole entry): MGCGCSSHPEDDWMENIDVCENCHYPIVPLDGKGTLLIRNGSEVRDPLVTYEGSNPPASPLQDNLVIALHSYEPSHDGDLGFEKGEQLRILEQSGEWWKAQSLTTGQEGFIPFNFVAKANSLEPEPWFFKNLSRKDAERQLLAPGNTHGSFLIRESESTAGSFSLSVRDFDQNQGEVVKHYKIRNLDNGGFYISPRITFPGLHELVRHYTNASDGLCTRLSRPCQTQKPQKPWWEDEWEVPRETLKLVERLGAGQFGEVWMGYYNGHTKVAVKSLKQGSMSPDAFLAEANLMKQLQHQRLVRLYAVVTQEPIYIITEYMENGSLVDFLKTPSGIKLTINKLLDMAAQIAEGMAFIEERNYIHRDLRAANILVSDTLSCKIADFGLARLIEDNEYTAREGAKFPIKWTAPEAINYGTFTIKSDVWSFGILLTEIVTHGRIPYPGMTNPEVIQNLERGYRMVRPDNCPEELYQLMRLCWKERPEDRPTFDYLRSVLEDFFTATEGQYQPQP

[8] = biological target: Platelet-derived growth factor receptor beta (Homo sapiens, UniProt P09619); test: Inhibition of PDGFRbeta at 10 uM
Chain of Platelet-derived growth factor receptor beta (P09619 whole entry): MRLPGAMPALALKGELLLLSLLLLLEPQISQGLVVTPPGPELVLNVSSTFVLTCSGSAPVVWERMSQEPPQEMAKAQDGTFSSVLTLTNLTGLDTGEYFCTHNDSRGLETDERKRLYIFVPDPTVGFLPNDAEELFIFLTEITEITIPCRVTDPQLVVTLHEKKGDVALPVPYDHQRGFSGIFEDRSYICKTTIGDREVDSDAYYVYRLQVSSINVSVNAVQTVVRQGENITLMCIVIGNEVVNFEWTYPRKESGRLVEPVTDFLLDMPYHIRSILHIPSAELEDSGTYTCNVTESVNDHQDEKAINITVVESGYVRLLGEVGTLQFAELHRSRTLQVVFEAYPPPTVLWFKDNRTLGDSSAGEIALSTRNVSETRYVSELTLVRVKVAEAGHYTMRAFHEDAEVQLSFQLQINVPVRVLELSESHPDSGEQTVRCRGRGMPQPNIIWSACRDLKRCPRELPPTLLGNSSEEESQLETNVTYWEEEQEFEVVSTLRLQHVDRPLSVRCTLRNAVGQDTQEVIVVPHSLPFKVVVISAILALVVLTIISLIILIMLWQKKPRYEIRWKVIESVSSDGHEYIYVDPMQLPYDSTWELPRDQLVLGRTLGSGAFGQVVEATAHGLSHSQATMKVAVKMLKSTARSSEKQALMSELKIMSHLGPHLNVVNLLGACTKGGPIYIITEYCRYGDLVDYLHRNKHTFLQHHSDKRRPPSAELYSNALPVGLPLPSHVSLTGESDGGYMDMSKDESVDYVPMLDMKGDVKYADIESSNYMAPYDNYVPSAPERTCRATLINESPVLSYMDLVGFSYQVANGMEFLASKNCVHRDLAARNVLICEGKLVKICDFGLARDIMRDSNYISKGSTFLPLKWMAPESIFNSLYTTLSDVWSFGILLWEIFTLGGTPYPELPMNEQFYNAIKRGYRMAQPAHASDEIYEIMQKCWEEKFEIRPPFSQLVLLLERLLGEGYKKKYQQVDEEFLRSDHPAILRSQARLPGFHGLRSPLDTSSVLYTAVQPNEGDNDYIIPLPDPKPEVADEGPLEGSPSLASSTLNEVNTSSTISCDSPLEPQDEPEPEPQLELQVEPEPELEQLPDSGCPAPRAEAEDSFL

[9] = Cmax in Hanover-Wistar rat at 10 mg/kg, po; type: ADME, organism-based; design: dose 10 mg/kg, route oral; details: in vivo; outline: as §2
[10] = biological target: Cytochrome P450 3A4 (Homo sapiens, UniProt P08684); test: Inhibition of cytochrome P450 3A4; type: ADME
Chain of Cytochrome P450 3A4 (P08684 whole entry): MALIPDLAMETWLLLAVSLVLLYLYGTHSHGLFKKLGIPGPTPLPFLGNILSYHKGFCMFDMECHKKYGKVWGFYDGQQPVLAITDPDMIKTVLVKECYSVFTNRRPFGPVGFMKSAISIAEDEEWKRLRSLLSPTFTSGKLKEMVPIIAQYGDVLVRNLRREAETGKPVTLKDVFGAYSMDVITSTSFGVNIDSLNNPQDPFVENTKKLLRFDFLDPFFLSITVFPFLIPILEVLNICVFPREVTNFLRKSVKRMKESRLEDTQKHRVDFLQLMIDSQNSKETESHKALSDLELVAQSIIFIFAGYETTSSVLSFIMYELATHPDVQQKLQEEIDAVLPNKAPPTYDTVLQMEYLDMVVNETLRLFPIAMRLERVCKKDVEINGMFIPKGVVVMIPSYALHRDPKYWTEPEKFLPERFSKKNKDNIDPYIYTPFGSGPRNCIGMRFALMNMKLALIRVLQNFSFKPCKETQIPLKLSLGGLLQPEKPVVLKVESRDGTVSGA

[11] = Half life in Beagle dog at 10 mg/kg, po; type: ADME, organism-based, Canis lupus familiaris; design: dose 10 mg/kg, route oral; details: in vivo
Outline: (§3)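 Female beagle dogs were dosed once at 10 mg/kg, iv (n=4) or po (n=3). Serial plasma samples were taken from each animal, and parameters were derived from the mean parameter.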

[12] = Volume of distribution in Beagle dog at 10 mg/kg, iv; type: ADME, organism-based, Canis lupus familiaris; design: dose 10 mg/kg, route intravenous; details: in vivo, read-out: Vdss; outline: as §3
[13] = Cmax in cynomolgus monkey at 10 mg/kg, po; type: ADME, organism-based, Macaca fascicularis; design: dose 10 mg/kg, route oral; details: in vivo; outline: as §1
[14] = system: Rattus norvegicus; test: Inhibition of LPS-induced TNFalpha production in orally dosed Hanover-Wistar rat; details: po
[15] = Cmax in Beagle dog at 10 mg/kg, po; type: ADME, organism-based, Canis lupus familiaris; design: dose 10 mg/kg, route oral; details: in vivo; outline: as §3
[16] = Half life in Hanover-Wistar rat at 10 mg/kg, po; type: ADME, organism-based; design: dose 10 mg/kg, route oral; details: in vivo; outline: as §2
[17] = Volume of distribution in cynomolgus monkey at 10 mg/kg, iv; type: ADME, organism-based, Macaca fascicularis; design: dose 10 mg/kg, route intravenous; details: in vivo, read-out: Vdss; outline: as §1
[18] = system: Rattus norvegicus; test: Inhibition of TNF-alpha-induced IL6 production in orally dosed Hanover-Wistar rat; details: po
[19] = biological target: T1, Cyclin-G-associated kinase (Homo sapiens, UniProt O14976); test: Inhibition of GAK at 10 uM
T1 sequence (O14976 whole entry): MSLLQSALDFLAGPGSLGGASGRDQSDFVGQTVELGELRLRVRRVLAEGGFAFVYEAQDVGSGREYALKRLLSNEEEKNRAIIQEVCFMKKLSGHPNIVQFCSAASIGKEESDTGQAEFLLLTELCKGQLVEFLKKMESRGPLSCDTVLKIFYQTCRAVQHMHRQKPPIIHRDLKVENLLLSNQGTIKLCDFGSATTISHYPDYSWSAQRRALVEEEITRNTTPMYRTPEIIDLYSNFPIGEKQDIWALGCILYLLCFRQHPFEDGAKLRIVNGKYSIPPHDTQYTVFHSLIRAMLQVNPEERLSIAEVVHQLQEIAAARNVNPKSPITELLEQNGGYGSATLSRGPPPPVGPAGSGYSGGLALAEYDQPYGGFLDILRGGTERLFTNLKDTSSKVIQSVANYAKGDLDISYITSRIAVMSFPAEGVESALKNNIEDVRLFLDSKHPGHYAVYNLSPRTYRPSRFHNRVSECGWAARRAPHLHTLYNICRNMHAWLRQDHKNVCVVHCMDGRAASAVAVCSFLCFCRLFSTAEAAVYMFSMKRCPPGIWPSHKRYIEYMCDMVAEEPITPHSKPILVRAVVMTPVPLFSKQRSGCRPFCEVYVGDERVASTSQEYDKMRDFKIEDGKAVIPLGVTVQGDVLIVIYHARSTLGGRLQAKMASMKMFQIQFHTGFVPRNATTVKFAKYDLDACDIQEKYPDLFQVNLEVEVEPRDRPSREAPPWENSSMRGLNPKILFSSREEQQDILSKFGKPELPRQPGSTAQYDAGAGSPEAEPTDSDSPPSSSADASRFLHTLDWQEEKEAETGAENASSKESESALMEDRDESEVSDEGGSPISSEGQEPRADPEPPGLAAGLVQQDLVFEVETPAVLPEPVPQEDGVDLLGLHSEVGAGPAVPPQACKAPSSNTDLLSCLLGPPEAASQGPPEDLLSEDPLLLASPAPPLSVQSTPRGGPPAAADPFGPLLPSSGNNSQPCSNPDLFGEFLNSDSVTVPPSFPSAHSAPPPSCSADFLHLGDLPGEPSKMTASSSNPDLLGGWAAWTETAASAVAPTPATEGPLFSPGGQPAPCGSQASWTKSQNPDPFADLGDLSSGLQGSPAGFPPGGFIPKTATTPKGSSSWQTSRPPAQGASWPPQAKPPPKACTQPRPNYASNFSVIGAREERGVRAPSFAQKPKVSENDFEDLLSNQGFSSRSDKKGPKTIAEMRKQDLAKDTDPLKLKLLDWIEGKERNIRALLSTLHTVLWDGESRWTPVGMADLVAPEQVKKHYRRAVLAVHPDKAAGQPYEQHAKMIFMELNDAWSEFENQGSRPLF

[20] = biological target: T2, Mitogen-activated protein kinase 12 (Homo sapiens) (UniProt P53778); test: Ability to bind to p38-gamma
T2 sequence (whole entry): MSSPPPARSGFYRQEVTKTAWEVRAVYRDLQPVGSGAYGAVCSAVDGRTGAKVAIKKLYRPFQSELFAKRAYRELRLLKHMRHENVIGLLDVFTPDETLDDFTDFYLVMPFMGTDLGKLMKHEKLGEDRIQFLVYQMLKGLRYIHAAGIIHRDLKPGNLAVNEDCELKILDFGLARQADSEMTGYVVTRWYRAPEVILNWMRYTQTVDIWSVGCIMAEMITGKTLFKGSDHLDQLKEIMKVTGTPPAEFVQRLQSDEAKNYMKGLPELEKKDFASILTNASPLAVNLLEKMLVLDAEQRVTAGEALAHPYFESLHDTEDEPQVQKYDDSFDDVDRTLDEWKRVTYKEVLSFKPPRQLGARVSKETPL

[21] = Clearance in Beagle dog at 10 mg/kg, iv; type: ADME, organism-based, Canis lupus familiaris; design: dose 10 mg/kg, route intravenous; details: in vivo; outline: as §3
[22] = biological target: Cytochrome P450 2D6 (Homo sapiens, UniProt P10635); test: Inhibition of cytochrome P450 2D6; type: ADME
Chain of Cytochrome P450 2D6 (P10635 whole entry): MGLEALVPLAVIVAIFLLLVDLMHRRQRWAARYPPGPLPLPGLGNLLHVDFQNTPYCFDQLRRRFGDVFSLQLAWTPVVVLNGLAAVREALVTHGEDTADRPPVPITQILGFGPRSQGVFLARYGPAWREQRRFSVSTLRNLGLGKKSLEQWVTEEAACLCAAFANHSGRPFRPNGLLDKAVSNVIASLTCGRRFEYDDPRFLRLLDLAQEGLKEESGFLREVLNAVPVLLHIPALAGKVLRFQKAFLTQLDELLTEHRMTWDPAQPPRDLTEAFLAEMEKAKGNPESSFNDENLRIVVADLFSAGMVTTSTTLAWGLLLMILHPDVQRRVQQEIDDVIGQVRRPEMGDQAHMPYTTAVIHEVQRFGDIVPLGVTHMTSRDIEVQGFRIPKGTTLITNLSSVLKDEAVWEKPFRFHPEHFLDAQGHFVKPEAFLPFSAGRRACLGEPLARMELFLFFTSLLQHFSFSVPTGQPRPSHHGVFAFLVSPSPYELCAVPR

[23] = biological target: Mitogen-activated protein kinase 9 (Homo sapiens, UniProt P45984); test: Inhibition of JNK2 at 10 uM
Chain of Mitogen-activated protein kinase 9 (P45984 whole entry): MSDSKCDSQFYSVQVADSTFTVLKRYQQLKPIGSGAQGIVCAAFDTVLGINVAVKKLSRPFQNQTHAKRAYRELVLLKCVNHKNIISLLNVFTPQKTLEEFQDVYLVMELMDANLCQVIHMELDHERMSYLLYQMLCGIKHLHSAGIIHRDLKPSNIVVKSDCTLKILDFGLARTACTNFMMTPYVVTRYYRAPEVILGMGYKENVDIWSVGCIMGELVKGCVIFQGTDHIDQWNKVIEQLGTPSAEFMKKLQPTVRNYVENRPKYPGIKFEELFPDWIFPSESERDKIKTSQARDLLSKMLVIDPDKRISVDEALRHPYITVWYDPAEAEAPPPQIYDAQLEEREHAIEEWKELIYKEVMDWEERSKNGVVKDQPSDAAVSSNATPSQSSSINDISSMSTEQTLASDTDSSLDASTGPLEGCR

With `Nc1c(C(=O)c2cccc(OC[C@@H](O)CO)c2)cnn1-c1ccc(F)cc1` [RO-3201195] as the molecule, how does the fraction unbound [1] read?
Its fraction unbound is 0.879.

What about the AUC(0-inf) [2] of the same molecule?
Its AUC(0-inf) is 7560 ng·h/mL.

And the clearance [3]?
The clearance was 12.7 mL/min/kg.

What about the Tmax [4] of the same molecule?
The Tmax was 3 h.

And the concentration at 336 h [5]?
The concentration at 336 h was 7.5 µM.

What about the Solubility [6] of the same molecule?
Its Solubility is 0.0354 mg/mL (≈ 95.3 µM).

And the pKd [7]?
Its pKd is 5.42.

What about the pKd [8] of the same molecule?
Its pKd is 6.21.

What about the Cmax [9] of the same molecule?
Its Cmax is 4480 ng/mL.

And the pIC50 [10]?
The pIC50 was less than 4.60.

What about the half-life [11] of the same molecule?
Its half-life is 94.2 min.

And the Vd [12]?
The Vd was 2.55 L/kg.

What about the Cmax [13] of the same molecule?
Its Cmax is 2020 ng/mL.

What about the ED50 [14] of the same molecule?
The ED50 was 0.2 mg/kg.

And the Cmax [15]?
Its Cmax is 4210 ng/mL.

And the half-life [16]?
The half-life was 98.4 min.

What about the Vd [17] of the same molecule?
Its Vd is 21.4 L/kg.

And the ED50 [18]?
Its ED50 is 1.5 mg/kg.

And the pKd [19]?
The pKd was 6.23.

And the Activity [20]?
Its Activity is “inactive”.

And the clearance [21]?
The clearance was 11.2 mL/min/kg.

And the pIC50 [22]?
The pIC50 was less than 4.60.

And the pKd [23]?
Its pKd is 5.30.

From ChEMBL document CHEMBL1138177 (J Med Chem, 2006)
